# Measurements published in ChEMBL document CHEMBL4689842, “EUbOPEN Chemogenomics Library wave 1” (2021).
# Experiments:
# Assay type in all cases: toxicity, cell-based
# [1] = test system: U2OS; assay: Multiplex assay against U2OS; details: human
# Procedure, shortened: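 Hoechst33342, BioTracker Green Microtubule Cytoskeleton Dye, MitoTracker Red and Annexin V Alexa Fluor 680 were added to live cells at seeding, and imaging on a CQ1 microscope at 37°C and 5% CO2 followed compound addition. Gating by CellPathfinder machine learning separated cells into Hoechst high-intensity objects or normal cells, then normal cells into healthy, pyknosed or fragmented nuclei, then pyknosed cells into mitotic or apoptotic. Per cents of healthy-nucleus cells are reported for the tubulin, mitochondrial-mass and membrane-permeability phenotypes.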
# [2] = test system: HEK-293T; assay: Incucyte cell viability with HEK293T; details: human, 10 µM, compound concentration 10 uM; further: filed as whole numbers so only -1 and 0 and 1 occur
# [3] = test system: Fibroblast; assay: Incucyte cell viability with human fibroblast; details: 10 µM, compound concentration 10 uM; further: filed as whole numbers so only -1 and 0 and 1 occur
# [4] = test system: U2OS; assay: Incucyte cell viability with U2OS; details: human, 10 µM, compound concentration 10 uM; further: filed as whole numbers so only -1 and 0 and 1 occur
# [5] = 12 h, 1 µM, compound concentration 1 uM, replicate 1
# [6] = 12 h, 1 µM, compound concentration 1 uM, replicate 2
# [7] = 12 h, 10 µM, compound concentration 10 uM, replicate 1
# [8] = 12 h, 10 µM, compound concentration 10 uM, replicate 2
# [9] = 24 h, 1 µM, compound concentration 1 uM, replicate 1
# [10] = 24 h, 1 µM, compound concentration 1 uM, replicate 2
# [11] = 24 h, 10 µM, compound concentration 10 uM, replicate 1
# [12] = 24 h, 10 µM, compound concentration 10 uM, replicate 2
# [13] = 6 h, replicate number 1, timepoint 6 hours
# [14] = 12 h, replicate number 1, timepoint 12 hours
# [15] = 18 h, replicate number 1, timepoint 18 hours
# [16] = 24 h, replicate number 1, timepoint 24 hours
# [17] = 0 h, replicate number 1, timepoint 0 hours
# [18] = 0 h, replicate number 2, timepoint 0 hours
# [19] = 12 h, replicate number 2, timepoint 12 hours
compound,measurement,setting,value
CN(C)C/C=C/C(=O)Nc1cc2c(Nc3ccc(F)c(Cl)c3)ncnc2cc1O[C@H]1CCOC1.O=C(O)/C=C\C(=O)O.O=C(O)/C=C\C(=O)O [AFATINIB DIMALEATE],Population Apoptotic (%),[1]; [5],56%
same,Population Fragmented Nuclei (%),[1]; [5],4%
same,Population Healthy Nuclei (%),[1]; [5],85%
same,Population Hoechst High Intensity Objects (%),[1]; [5],3%
same,Population Membrane Permeable-Phenotype (%),[1]; [5],20%
same,Population Mitochondria Different-Phenotype (%),[1]; [5],8%
same,Population Mitotic Cells (%),[1]; [5],43%
same,Population Normal (%),[1]; [5],96%
same,Population Pyknosed Nuclei (%),[1]; [5],10%
same,Population Tubulin-Different-Phenotype (%),[1]; [5],18%
same,Population Apoptotic (%),[1]; [6],37%
same,Population Fragmented Nuclei (%),[1]; [6],7%
same,Population Healthy Nuclei (%),[1]; [6],86%
same,Population Hoechst High Intensity Objects (%),[1]; [6],11%
same,Population Membrane Permeable-Phenotype (%),[1]; [6],14%
same,Population Mitochondria Different-Phenotype (%),[1]; [6],18%
same,Population Mitotic Cells (%),[1]; [6],62%
same,Population Normal (%),[1]; [6],88%
same,Population Pyknosed Nuclei (%),[1]; [6],6%
same,Population Tubulin-Different-Phenotype (%),[1]; [6],24%
same,Population Apoptotic (%),[1]; [7],62%
same,Population Healthy Nuclei (%),[1]; [7],56%
same,Population Hoechst High Intensity Objects (%),[1]; [7],2%
same,Population Membrane Permeable-Phenotype (%),[1]; [7],25%
same,Population Mitochondria Different-Phenotype (%),[1]; [7],37%
same,Population Mitotic Cells (%),[1]; [7],37%
same,Population Normal (%),[1]; [7],97%
same,Population Pyknosed Nuclei (%),[1]; [7],26%
same,Population Tubulin-Different-Phenotype (%),[1]; [7],89%
same,Population Apoptotic (%),[1]; [8],68%
same,Population Fragmented Nuclei (%),[1]; [8],16%
same,Population Healthy Nuclei (%),[1]; [8],47%
same,Population Hoechst High Intensity Objects (%),[1]; [8],13%
same,Population Membrane Permeable-Phenotype (%),[1]; [8],18%
same,Population Mitochondria Different-Phenotype (%),[1]; [8],62%
same,Population Mitotic Cells (%),[1]; [8],31%
same,Population Normal (%),[1]; [8],86%
same,Population Pyknosed Nuclei (%),[1]; [8],35%
same,Population Tubulin-Different-Phenotype (%),[1]; [8],86%
same,Population Apoptotic (%),[1]; [9],72%
same,Population Fragmented Nuclei (%),[1]; [9],6%
same,Population Healthy Nuclei (%),[1]; [9],85%
same,Population Hoechst High Intensity Objects (%),[1]; [9],1%
same,Population Membrane Permeable-Phenotype (%),[1]; [9],16%
same,Population Mitochondria Different-Phenotype (%),[1]; [9],10%
same,Population Mitotic Cells (%),[1]; [9],27%
same,Population Normal (%),[1]; [9],98%
same,Population Pyknosed Nuclei (%),[1]; [9],8%
same,Population Tubulin-Different-Phenotype (%),[1]; [9],20%
same,Population Apoptotic (%),[1]; [10],75%
same,Population Fragmented Nuclei (%),[1]; [10],7%
same,Population Healthy Nuclei (%),[1]; [10],87%
same,Population Hoechst High Intensity Objects (%),[1]; [10],10%
same,Population Membrane Permeable-Phenotype (%),[1]; [10],15%
same,Population Mitochondria Different-Phenotype (%),[1]; [10],21%
same,Population Mitotic Cells (%),[1]; [10],25%
same,Population Normal (%),[1]; [10],89%
same,Population Pyknosed Nuclei (%),[1]; [10],5%
same,Population Tubulin-Different-Phenotype (%),[1]; [10],24%
same,Population Apoptotic (%),[1]; [11],81%
same,Population Fragmented Nuclei (%),[1]; [11],10%
same,Population Healthy Nuclei (%),[1]; [11],65%
same,Population Membrane Permeable-Phenotype (%),[1]; [11],26%
same,Population Mitochondria Different-Phenotype (%),[1]; [11],66%
same,Population Mitotic Cells (%),[1]; [11],18%
same,Population Pyknosed Nuclei (%),[1]; [11],24%
same,Population Tubulin-Different-Phenotype (%),[1]; [11],49%
same,Population Apoptotic (%),[1]; [12],93%
same,Population Fragmented Nuclei (%),[1]; [12],22%
same,Population Healthy Nuclei (%),[1]; [12],41%
same,Population Hoechst High Intensity Objects (%),[1]; [12],8%
same,Population Membrane Permeable-Phenotype (%),[1]; [12],29%
same,Population Mitochondria Different-Phenotype (%),[1]; [12],72%
same,Population Mitotic Cells (%),[1]; [12],6%
same,Population Normal (%),[1]; [12],91%
same,Population Pyknosed Nuclei (%),[1]; [12],36%
same,Population Tubulin-Different-Phenotype (%),[1]; [12],47%
same,Growth Rate,[2]; [13],0
same,Growth Rate,[2]; [14],0
same,Growth Rate,[2]; [15],0
same,Growth Rate,[2]; [16],0
same,Growth Rate,[3]; [17],0
same,Growth Rate,[3]; [18],1
same,Growth Rate,[3]; [13],0
same,Growth Rate,[3]; [14],0
same,Growth Rate,[3]; [15],0
same,Growth Rate,[3]; [16],0
same,Growth Rate,[4]; [17],0
same,Growth Rate,[4]; [18],1
same,Growth Rate,[4]; [13],0
same,Growth Rate,[4]; [14],0
same,Growth Rate,[4]; [15],0
same,Growth Rate,[4]; [16],0
CCOc1cc(N2CCC(O)CC2)ccc1Nc1ncc2c(n1)N(C1CCCC1)CCC(=O)N2C,Population Apoptotic (%),[1]; [5],46%
same,Population Fragmented Nuclei (%),[1]; [5],5%
same,Population Healthy Nuclei (%),[1]; [5],86%
same,Population Hoechst High Intensity Objects (%),[1]; [5],4%
same,Population Membrane Permeable-Phenotype (%),[1]; [5],16%
same,Population Mitochondria Different-Phenotype (%),[1]; [5],14%
same,Population Mitotic Cells (%),[1]; [5],53%
same,Population Normal (%),[1]; [5],95%
same,Population Pyknosed Nuclei (%),[1]; [5],8%
same,Population Tubulin-Different-Phenotype (%),[1]; [5],18%
same,Population Apoptotic (%),[1]; [6],50%
same,Population Fragmented Nuclei (%),[1]; [6],8%
same,Population Healthy Nuclei (%),[1]; [6],89%
same,Population Hoechst High Intensity Objects (%),[1]; [6],7%
same,Population Membrane Permeable-Phenotype (%),[1]; [6],18%
same,Population Mitochondria Different-Phenotype (%),[1]; [6],16%
same,Population Mitotic Cells (%),[1]; [6],50%
same,Population Normal (%),[1]; [6],92%
same,Population Pyknosed Nuclei (%),[1]; [6],2%
same,Population Tubulin-Different-Phenotype (%),[1]; [6],17%
same,Population Apoptotic (%),[1]; [7],27%
same,Population Fragmented Nuclei (%),[1]; [7],4%
same,Population Healthy Nuclei (%),[1]; [7],89%
same,Population Hoechst High Intensity Objects (%),[1]; [7],1%
same,Population Membrane Permeable-Phenotype (%),[1]; [7],5%
same,Population Mitochondria Different-Phenotype (%),[1]; [7],24%
same,Population Mitotic Cells (%),[1]; [7],72%
same,Population Normal (%),[1]; [7],98%
same,Population Pyknosed Nuclei (%),[1]; [7],5%
same,Population Tubulin-Different-Phenotype (%),[1]; [7],28%
same,Population Apoptotic (%),[1]; [8],33%
same,Population Fragmented Nuclei (%),[1]; [8],7%
same,Population Healthy Nuclei (%),[1]; [8],90%
same,Population Hoechst High Intensity Objects (%),[1]; [8],8%
same,Population Membrane Permeable-Phenotype (%),[1]; [8],7%
same,Population Mitochondria Different-Phenotype (%),[1]; [8],33%
same,Population Mitotic Cells (%),[1]; [8],66%
same,Population Normal (%),[1]; [8],91%
same,Population Pyknosed Nuclei (%),[1]; [8],2%
same,Population Tubulin-Different-Phenotype (%),[1]; [8],27%
same,Population Fragmented Nuclei (%),[1]; [9],7%
same,Population Healthy Nuclei (%),[1]; [9],87%
same,Population Hoechst High Intensity Objects (%),[1]; [9],2%
same,Population Membrane Permeable-Phenotype (%),[1]; [9],8%
same,Population Mitochondria Different-Phenotype (%),[1]; [9],17%
same,Population Normal (%),[1]; [9],97%
same,Population Tubulin-Different-Phenotype (%),[1]; [9],18%
same,Population Apoptotic (%),[1]; [10],60%
same,Population Fragmented Nuclei (%),[1]; [10],10%
same,Population Healthy Nuclei (%),[1]; [10],85%
same,Population Hoechst High Intensity Objects (%),[1]; [10],6%
same,Population Membrane Permeable-Phenotype (%),[1]; [10],11%
same,Population Mitochondria Different-Phenotype (%),[1]; [10],20%
same,Population Mitotic Cells (%),[1]; [10],40%
same,Population Normal (%),[1]; [10],93%
same,Population Pyknosed Nuclei (%),[1]; [10],4%
same,Population Tubulin-Different-Phenotype (%),[1]; [10],20%
same,Population Apoptotic (%),[1]; [11],44%
same,Population Fragmented Nuclei (%),[1]; [11],3%
same,Population Healthy Nuclei (%),[1]; [11],93%
same,Population Hoechst High Intensity Objects (%),[1]; [11],1%
same,Population Membrane Permeable-Phenotype (%),[1]; [11],5%
same,Population Mitochondria Different-Phenotype (%),[1]; [11],22%
same,Population Mitotic Cells (%),[1]; [11],55%
same,Population Normal (%),[1]; [11],98%
same,Population Pyknosed Nuclei (%),[1]; [11],3%
same,Population Tubulin-Different-Phenotype (%),[1]; [11],24%
same,Population Apoptotic (%),[1]; [12],20%
same,Population Fragmented Nuclei (%),[1]; [12],9%
same,Population Healthy Nuclei (%),[1]; [12],87%
same,Population Hoechst High Intensity Objects (%),[1]; [12],7%
same,Population Membrane Permeable-Phenotype (%),[1]; [12],2%
same,Population Mitochondria Different-Phenotype (%),[1]; [12],24%
same,Population Mitotic Cells (%),[1]; [12],80%
same,Population Normal (%),[1]; [12],92%
same,Population Pyknosed Nuclei (%),[1]; [12],2%
same,Population Tubulin-Different-Phenotype (%),[1]; [12],38%
same,Growth Rate,[2]; [17],0
same,Growth Rate,[2]; [18],1
same,Growth Rate,[2]; [19],1
same,Growth Rate,[2]; [15],1
same,Growth Rate,[2]; [16],0
same,Growth Rate,[3]; [17],1
same,Growth Rate,[3]; [18],0
same,Growth Rate,[3]; [13],0
same,Growth Rate,"[3]; 6 h, replicate number 2, timepoint 6 hours",1
same,Growth Rate,[3]; [14],0
same,Growth Rate,[3]; [19],1
same,Growth Rate,[3]; [15],0
same,Growth Rate,[3]; [16],0
same,Growth Rate,[4]; [18],0
same,Growth Rate,[4]; [13],0
same,Growth Rate,[4]; [14],1
same,Growth Rate,[4]; [19],0
same,Growth Rate,[4]; [15],0
same,Growth Rate,[4]; [16],0
